From ChEMBL document CHEMBL1255521, “Identification and optimization of substituted 5-aminopyrazoles as potent and selective adenosine A1 receptor antagonists” (Bioorg Med Chem Lett, 2010)
Active and inactive are the calls of the source. The calls are words filed in the database; no cut-off is given here.

Tests used:
Adenosine receptor A1 = target: T1, Adenosine receptor A1 (Homo sapiens, UniProt P30542); assay: Antagonist activity at adenosine A1 receptor by cAMP assay; format: functional
T1 sequence (P30542 whole entry): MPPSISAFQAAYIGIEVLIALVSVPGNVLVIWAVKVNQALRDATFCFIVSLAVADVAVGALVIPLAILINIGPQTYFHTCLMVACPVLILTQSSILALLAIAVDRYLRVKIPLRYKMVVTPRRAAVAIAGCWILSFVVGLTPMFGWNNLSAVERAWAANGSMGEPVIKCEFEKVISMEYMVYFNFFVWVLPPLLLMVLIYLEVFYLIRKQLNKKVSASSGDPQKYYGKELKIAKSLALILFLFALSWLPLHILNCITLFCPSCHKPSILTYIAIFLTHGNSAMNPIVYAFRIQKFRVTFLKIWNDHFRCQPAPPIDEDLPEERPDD
Outline: (§1)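 cAMP functional assay run in antagonist mode at each receptor subtype, with IC50 values reported as means of three experiments.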

[1] = Half life in Wistar rat at 1 mg/kg, iv and 3 mg/kg, po; format: ADME, organism-based; settings: in vivo
Outline: (§2)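 Pharmacokinetics in Wistar rats, with intravenous dosing at 1 mg/kg in a vehicle of 1% DMSO and 99% plasma.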

[2] = Oral bioavailability in Wistar rat at 3 mg/kg; format: ADME, organism-based; settings: in vivo
[3] = Blood clearance in Wistar rat at 1 mg/kg, iv and 3 mg/kg, po; format: ADME, organism-based; settings: whole blood; outline: as §2
Adenosine receptor A2b = target: T2, Adenosine receptor A2b (Homo sapiens, UniProt P29275); assay: Antagonist activity at adenosine A2B receptor by cAMP assay; format: functional; outline: as §1
T2 sequence (P29275 whole entry): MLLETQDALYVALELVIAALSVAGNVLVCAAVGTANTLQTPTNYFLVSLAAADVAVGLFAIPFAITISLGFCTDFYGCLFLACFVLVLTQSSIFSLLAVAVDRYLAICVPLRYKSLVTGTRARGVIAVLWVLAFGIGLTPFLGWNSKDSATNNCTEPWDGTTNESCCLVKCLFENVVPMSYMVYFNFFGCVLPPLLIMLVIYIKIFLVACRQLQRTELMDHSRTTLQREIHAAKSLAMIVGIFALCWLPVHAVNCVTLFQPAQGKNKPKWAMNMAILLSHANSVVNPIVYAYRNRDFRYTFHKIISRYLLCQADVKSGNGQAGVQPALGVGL

Adenosine receptor A2a = Adenosine receptor A2a (Homo sapiens, UniProt P29274); assay: Antagonist activity at adenosine A2A receptor by cAMP assay; format: functional; outline: as §1
Adenosine receptor A2a, sequence (P29274 whole entry): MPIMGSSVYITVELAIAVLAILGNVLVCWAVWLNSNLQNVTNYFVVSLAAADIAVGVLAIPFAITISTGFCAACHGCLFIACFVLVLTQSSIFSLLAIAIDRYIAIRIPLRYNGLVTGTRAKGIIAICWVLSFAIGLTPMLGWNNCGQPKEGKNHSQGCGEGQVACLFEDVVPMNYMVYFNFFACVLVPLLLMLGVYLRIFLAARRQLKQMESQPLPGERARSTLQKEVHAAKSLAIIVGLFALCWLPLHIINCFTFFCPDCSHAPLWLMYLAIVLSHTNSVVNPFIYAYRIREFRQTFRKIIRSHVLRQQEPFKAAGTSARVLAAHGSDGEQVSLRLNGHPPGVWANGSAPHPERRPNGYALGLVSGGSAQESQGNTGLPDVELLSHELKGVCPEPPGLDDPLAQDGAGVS

Adenosine receptor A3 = target: T3, Adenosine receptor A3 (Homo sapiens, UniProt P0DMS8); assay: Antagonist activity at adenosine A3 receptor by cAMP assay; format: functional; outline: as §1
T3 sequence (P0DMS8 whole entry): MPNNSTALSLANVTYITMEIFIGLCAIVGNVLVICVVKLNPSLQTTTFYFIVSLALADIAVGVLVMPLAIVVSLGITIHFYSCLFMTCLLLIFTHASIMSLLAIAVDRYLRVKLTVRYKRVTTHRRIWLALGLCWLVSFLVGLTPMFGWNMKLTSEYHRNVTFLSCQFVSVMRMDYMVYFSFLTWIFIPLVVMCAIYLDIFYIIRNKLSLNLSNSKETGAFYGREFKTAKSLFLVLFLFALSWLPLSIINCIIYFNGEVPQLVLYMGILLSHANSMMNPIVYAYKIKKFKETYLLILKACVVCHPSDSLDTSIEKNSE

Rattus norvegicus [4] = assay: Natriuretic activity in Wistar rat assessed as increase in natriuresis at 0.1 mg/kg, iv administered after 7 days of acclimatization; format: functional, organism-based; design: dose 0.1 mg/kg
Outline: (§3)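 Wistar rats received compound intravenously in 1 ml/kg vehicle (40% PEG400, 60% Tris buffer), 6–8 animals per dose group, at doses between 0.1 and 3.0 mg/kg. Urine was collected at the cage bottom into collecting tubes, usually over 4 h. Volume was measured, and sodium and potassium were read by flame photometer.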

Mus musculus [5] = assay: Anticonvulsant activity in mouse assessed as inhibition of pentylenetetrazole-induced convulsion at 30 mg/kg, iv; format: functional, organism-based; design: dose 30 mg/kg
[6] = Selectivity ratio of IC50 for adenosine A2B receptor to IC50 for adenosine A1 receptor
Rattus norvegicus [7] = assay: Diuretic activity in Wistar rat assessed as urine volume at 0.3 mg/kg, iv administered after 7 days of acclimatization; format: functional, organism-based; design: dose 0.3 mg/kg; outline: as §3
Mus musculus [8] = assay: Anticonvulsant activity in mouse assessed as inhibition of maximal electroshock-induced convulsion at 30 mg/kg, iv by MES test; format: functional, organism-based; design: dose 30 mg/kg

SMILES | IC50 (Adenosine receptor A1) [nM] | IC50 (Adenosine receptor A2b) [nM] | IC50 (Adenosine receptor A2a) [nM] | other results
COc1ccc(Nc2c(-c3ccc(OC)c(OC)c3)c(C)nn2-c2ccccc2C)c(C(=O)O)c1 | 233 |  |  | 
COc1ccc(Nc2c(-c3ccc(C(C)=O)cc3)c(C)nn2-c2ccccc2C)c(C(=O)O)c1 | 40 |  |  | half-life [1]: 1.5 h; bioavailability [2]: 20%; clearance [3]: 66.7 mL/min/kg
CCc1nn(-c2ccccc2C)c(Nc2ccccc2C(=O)O)c1-c1ccc2nccnc2c1 | 13 | > 50000 | > 50000 | 
COc1ccc(Nc2c(-c3ccc(F)c(F)c3)c(C)nn2-c2ccccc2C)c(C(=O)O)c1 | 294 |  |  | 
Cc1ccccc1-n1ncc(-c2ccc3nccnc3c2)c1Nc1ccccc1C(=O)O | 277 | > 50000 | > 50000 | 
COc1ccc(Nc2c(-c3ccc(C)c(C)c3)c(C)nn2-c2ccccc2C)c(C(=O)O)c1 | 568 |  |  | 
COc1ccc(Nc2c(-c3ccc4c(c3)OCCO4)c(C)nn2-c2ccccc2C)c(C(=O)O)c1 | 27 |  |  | 
COc1ccc(Nc2c(-c3ccc4nccnc4c3)c(C)nn2-c2ccccc2C)c(C(=O)O)c1 | 3.2 | > 50000 | > 50000 | IC50 (Adenosine receptor A3): 13000 nM; half-life [1]: 0.4 h; bioavailability [2]: 20%; clearance [3]: 43.7 mL/min/kg
COc1ccc(Nc2c(-c3ccc4c(c3)OCO4)c(C)nn2-c2ccccc2C)c(C(=O)O)c1 | 231 |  |  | 
CCc1ccccc1-n1nc(C)c(-c2ccc3nccnc3c2)c1Nc1ccc(OC)cc1C(=O)O | 6.4 | > 50000 | > 50000 | 
COc1ccc(-c2c(C)nn(-c3ccccc3C)c2Nc2ccc(OC)cc2C(=O)O)cc1 | 306 |  |  | 
COc1ccc(Nc2c(-c3ccc(C)cc3)c(C)nn2-c2ccccc2C)c(C(=O)O)c1 | 3.16 |  |  | 
COc1ccc(Nc2c(-c3ccc4nccnc4c3)c(C)nn2-c2ccccc2)c(C(=O)O)c1 | 2.8 | 1100 | 5500 | 
Cc1ccccc1-n1nc(C)c(-c2cc(F)c3nccnc3c2)c1Nc1ccccc1C(=O)O |  | > 50000 | > 50000 | IC50 (Adenosine receptor A3): > 10000 nM; Activity (Rattus norvegicus [4]): Active; Activity (Mus musculus [5]): inactive; half-life [1]: 1.8 h; Ratio IC50 [6]: > 83000; bioavailability [2]: 97%; Activity (Rattus norvegicus [7]): Active; clearance [3]: 9.5 mL/min/kg; Activity (Mus musculus [8]): inactive
COc1ccc(Nc2c(-c3ccc4nccnc4c3)c(C)nn2C2CCCCC2)c(C(=O)O)c1 | 435 | > 50000 | > 50000 | 
COc1ccc(Nc2c(-c3ccc4nccnc4c3)c(C)nn2-c2ccccc2Cl)c(C(=O)O)c1 | 7.3 | > 50000 | > 50000 | 
Cc1ccccc1-n1nc(C)c(-c2ccc3nccnc3c2)c1Nc1ccc(Cl)cc1C(=O)O | 16 | > 50000 | > 50000 | 
Cc1ccccc1-n1nc(C)c(-c2ccc3nccnc3c2)c1Nc1ccccc1C(=O)O | 8 | > 50000 | > 50000 | 
COc1ccc(Nc2c(-c3ccc(F)cc3)c(C)nn2-c2ccccc2C)c(C(=O)O)c1 | 1.39 |  |  | 
Cc1ccc(Nc2c(-c3ccc4nccnc4c3)c(C)nn2-c2ccccc2C)c(C(=O)O)c1 | 5.1 | > 50000 | > 50000 | 
Cc1ccccc1-n1nc(C(F)(F)F)c(-c2ccc3nccnc3c2)c1Nc1ccccc1C(=O)O | 9 | 19000 | > 50000 | 
